Activity, Ki and EC50 data for three compounds are collected here from ChEMBL document CHEMBL4402598, “Design and Synthesis of Bitopic 2-Phenylcyclopropylmethylamine (PCPMA) Derivatives as Selective Dopamine D3 Receptor Ligands” (J Med Chem, 2020).

Some results are limits rather than exact numbers.

For data set [1], the target named is 5-hydroxytryptamine receptor 2A (Homo sapiens, UniProt P28223). Put plainly: Agonist activity at 5HT2A receptor (unknown origin) expressed in HEK293 cells co-expressing Gq assessed as induction of calcium mobilization measured at 1 sec interval for 60 secs by Fluo-4 calcium dye based FLIPR assay. The class given is cell-based. The conditions noted are these: hek293, 1 min. (In general: Calcium flux is commonly read through the fluorescence of an indicator in the cells.)
5-hydroxytryptamine receptor 2A, sequence (P28223 whole entry): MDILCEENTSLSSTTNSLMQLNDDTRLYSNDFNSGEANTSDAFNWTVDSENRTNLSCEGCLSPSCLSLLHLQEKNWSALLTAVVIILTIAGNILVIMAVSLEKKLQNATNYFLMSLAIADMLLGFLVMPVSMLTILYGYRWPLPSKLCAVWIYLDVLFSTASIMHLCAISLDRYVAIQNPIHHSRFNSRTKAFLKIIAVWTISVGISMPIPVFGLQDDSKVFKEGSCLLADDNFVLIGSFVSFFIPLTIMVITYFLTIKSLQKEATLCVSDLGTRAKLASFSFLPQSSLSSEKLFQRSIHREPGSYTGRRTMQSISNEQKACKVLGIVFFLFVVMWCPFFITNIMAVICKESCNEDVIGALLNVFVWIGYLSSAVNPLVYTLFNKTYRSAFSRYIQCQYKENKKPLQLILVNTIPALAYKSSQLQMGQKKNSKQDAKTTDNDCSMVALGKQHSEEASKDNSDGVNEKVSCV

The next data set addresses T1, D(4) dopamine receptor (Homo sapiens, UniProt P21917).
T1 sequence (P21917 whole entry): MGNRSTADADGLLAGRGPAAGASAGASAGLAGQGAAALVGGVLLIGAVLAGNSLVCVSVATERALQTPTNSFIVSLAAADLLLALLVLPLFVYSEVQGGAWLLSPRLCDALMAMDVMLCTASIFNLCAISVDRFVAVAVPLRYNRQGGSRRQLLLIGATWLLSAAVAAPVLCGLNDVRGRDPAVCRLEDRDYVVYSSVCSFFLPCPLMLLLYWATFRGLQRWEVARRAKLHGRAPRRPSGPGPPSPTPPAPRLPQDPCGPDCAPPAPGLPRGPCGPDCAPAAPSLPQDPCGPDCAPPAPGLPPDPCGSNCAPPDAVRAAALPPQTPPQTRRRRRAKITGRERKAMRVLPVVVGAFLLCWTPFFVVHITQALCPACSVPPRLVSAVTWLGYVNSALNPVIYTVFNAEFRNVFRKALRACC
Put plainly: Displacement of [3H]-N-methylspiperone from recombinant human D4 receptor stably expressed in HEK cell membranes measured after 90 mins by microbeta scintillation counting method.

The next data set concerns the target D(1A) dopamine receptor (Homo sapiens, UniProt P21728). Put plainly: Displacement of [3H]-SCH23390 from recombinant human D1 receptor transiently expressed in HEKT cell membranes measured after 90 mins by microbeta scintillation counting method. (In general: In a radioligand displacement assay an active substance lowers the binding of a labelled ligand.)
Another data set deals with D(2) dopamine receptor (Homo sapiens, UniProt P14416). Put plainly: Displacement of [3H]-N-methylspiperone from recombinant human D2 receptor stably expressed in fibroblast cell membranes measured after 90 mins by microbeta scintillation counting method.
D(2) dopamine receptor, sequence (P14416 whole entry): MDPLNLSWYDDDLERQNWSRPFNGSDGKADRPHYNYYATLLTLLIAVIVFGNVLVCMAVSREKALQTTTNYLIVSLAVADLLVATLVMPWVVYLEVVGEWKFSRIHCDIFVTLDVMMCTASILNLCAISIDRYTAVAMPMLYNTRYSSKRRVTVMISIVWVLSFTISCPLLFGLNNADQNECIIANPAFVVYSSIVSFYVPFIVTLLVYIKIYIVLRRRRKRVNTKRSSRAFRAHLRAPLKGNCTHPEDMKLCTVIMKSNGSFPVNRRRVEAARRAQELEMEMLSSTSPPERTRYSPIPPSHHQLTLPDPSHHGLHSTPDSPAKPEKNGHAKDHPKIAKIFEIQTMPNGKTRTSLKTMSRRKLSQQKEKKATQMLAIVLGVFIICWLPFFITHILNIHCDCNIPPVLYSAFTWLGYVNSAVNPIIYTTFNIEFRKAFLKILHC
The target of a further data set is D(1B) dopamine receptor (Homo sapiens, UniProt P21918). Put plainly: Displacement of [3H]-SCH23390 from recombinant human D5 receptor transiently expressed in HEKT cell membranes measured after 90 mins by microbeta scintillation counting method.
D(1B) dopamine receptor, sequence (P21918 whole entry): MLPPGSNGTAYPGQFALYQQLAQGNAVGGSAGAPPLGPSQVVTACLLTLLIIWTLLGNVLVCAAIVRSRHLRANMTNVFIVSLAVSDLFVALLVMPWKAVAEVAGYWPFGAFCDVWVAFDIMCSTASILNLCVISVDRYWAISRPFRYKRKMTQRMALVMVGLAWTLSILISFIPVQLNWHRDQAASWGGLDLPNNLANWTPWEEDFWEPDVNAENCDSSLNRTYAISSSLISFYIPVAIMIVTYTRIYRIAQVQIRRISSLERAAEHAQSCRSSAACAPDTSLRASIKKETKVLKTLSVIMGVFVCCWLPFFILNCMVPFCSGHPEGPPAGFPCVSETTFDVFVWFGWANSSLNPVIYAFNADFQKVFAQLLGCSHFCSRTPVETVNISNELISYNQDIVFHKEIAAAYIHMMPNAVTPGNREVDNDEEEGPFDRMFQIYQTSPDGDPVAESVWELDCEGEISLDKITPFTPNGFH
The target of data set [2] is 5-hydroxytryptamine receptor 2B (Homo sapiens, UniProt P41595). Put plainly: Agonist activity at 5HT2B receptor (unknown origin) expressed in HEK293 cells co-expressing Gq assessed as induction of calcium mobilization measured at 1 sec interval for 60 secs by Fluo-4 calcium dye based FLIPR assay. The data set is classed as cell-based. The conditions noted are these: hek293, 1 min.
5-hydroxytryptamine receptor 2B, sequence (P41595 whole entry): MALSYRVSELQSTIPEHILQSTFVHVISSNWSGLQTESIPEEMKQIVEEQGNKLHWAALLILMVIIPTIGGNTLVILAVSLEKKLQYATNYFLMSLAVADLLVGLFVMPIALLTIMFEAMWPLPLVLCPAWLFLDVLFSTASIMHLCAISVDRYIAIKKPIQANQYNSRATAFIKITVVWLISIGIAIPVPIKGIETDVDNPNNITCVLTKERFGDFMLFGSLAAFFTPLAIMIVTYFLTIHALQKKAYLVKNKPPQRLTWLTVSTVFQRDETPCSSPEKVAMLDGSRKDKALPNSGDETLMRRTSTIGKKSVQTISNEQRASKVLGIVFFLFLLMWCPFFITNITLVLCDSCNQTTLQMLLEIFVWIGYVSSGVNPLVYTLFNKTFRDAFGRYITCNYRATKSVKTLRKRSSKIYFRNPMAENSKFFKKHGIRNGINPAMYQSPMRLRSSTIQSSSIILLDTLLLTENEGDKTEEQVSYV

For data set [3], the target named is T2, 5-hydroxytryptamine receptor 2C (Homo sapiens, UniProt P28335).
T2 sequence (P28335 whole entry): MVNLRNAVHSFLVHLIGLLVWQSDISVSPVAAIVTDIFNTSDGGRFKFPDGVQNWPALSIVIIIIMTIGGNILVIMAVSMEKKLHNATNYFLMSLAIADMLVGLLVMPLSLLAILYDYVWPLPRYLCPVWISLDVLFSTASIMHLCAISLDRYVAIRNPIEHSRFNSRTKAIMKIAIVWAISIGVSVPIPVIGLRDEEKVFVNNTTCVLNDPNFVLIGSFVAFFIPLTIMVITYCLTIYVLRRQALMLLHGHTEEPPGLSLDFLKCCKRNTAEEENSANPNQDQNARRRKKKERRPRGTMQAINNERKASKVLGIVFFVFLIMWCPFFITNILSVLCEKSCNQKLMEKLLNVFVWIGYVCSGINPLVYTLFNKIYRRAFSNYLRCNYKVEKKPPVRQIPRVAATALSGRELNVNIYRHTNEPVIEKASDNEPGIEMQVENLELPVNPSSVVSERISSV
Put plainly: Displacement of [3H]-Mesulergine from recombinant human 5HT2C receptor expressed in HEKT cell membranes measured after 90 mins by microbeta scintillation counting method.

In data set [4] the target is T2, 5-hydroxytryptamine receptor 2C. Put plainly: Agonist activity at human 5HT2C receptor stably expressed in HEK293 cells co-expressing Gq assessed as induction of calcium mobilization measured at 1 sec interval for 60 secs by Fluo-4 calcium dye based FLIPR assay. The data set is classed as functional, cell-based. In a few lines:
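HEK293 cells stably expressing 5-HT2C, plated overnight in DMEM with 1% dialyzed FBS (15,000 cells/well), loaded with Fluo-4 Direct in HBSS/20 mM HEPES pH 7.4/2.5 mM probenecid for 50 min at 37 °C, then 10 min at room temperature. FLIPR read 1/s for 2 min; 10 s baseline subtracted from peak within 60 s; fold of basal. Mean of ≥3 experiments.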

D(1A) dopamine receptor, sequence (P21728 whole entry): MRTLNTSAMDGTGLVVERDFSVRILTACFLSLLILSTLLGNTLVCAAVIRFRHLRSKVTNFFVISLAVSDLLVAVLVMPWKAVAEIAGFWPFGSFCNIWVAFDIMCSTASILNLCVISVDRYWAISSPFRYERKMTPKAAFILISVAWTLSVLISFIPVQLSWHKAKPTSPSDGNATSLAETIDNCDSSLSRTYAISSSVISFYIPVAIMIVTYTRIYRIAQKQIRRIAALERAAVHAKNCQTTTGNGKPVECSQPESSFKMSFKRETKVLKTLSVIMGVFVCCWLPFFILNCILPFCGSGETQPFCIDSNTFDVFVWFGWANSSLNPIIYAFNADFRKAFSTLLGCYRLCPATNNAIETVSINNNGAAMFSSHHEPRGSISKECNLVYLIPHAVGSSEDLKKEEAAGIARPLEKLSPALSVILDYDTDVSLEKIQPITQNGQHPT

With `CCCN(CCCCNC(=O)c1cc2ccccc2[nH]1)C[C@H]1C[C@@H]1c1cccc(Cl)c1Cl.Cl`, the figures for the Activity result in data set [1] and in data set [2] were “Active” and “Not Active”, respectively. Besides, the Ki (as a rule, the equilibrium dissociation constant of an inhibitor or competing ligand from its target) was 676 nM on D(4) dopamine receptor; 1120 nM on D(1A) dopamine receptor; 992 nM at D(2) dopamine receptor; over 5 µM on D(1B) dopamine receptor; 61.7 nM in data set [3]. The EC50 (as a rule, the midpoint of the concentration-response curve) in data set [4] was 2550 nM.

For `CCCN(CCCCNC(=O)c1ccc2ccccc2c1)C[C@H]1C[C@@H]1c1cccc(Cl)c1Cl.Cl`, the Activity result in data set [1] is “Active”; in data set [2], “Not Active”. Further, the Ki at D(4) dopamine receptor is 776 nM; on D(1A) dopamine receptor it was 1050 nM; on D(2) dopamine receptor, 1150 nM; at D(1B) dopamine receptor it was over 5 µM; in data set [3] it was 138 nM. Also, in data set [4], the EC50 is 3540 nM.

Take `CCCN(CCCCNC(=O)c1ccc(-c2ccccn2)cc1)C[C@H]1C[C@@H]1c1cccc(Cl)c1Cl.Cl`: the Activity result in data set [1] is “Active”; in data set [2], “Not Active”. Also, the Ki at D(4) dopamine receptor is 912 nM; on D(1A) dopamine receptor, 2340 nM; on D(1B) dopamine receptor, over 5 µM; in data set [3], 44.7 nM. Moreover, the EC50 in data set [4] came out at 738 nM.
